ChEMBL document CHEMBL1144928, “Antimalarial activity of novel 1,2,5,6-tetraoxacycloalkanes and 1,2,5-trioxacycloalkanes” (J Med Chem, 2003)

Legend:
[1] = test system: Mus musculus; assay: Compound was tested in vitro Antimalarial activity against Plasmodium berghei in infected mice (Mus musculus) administered per orally; type: functional; settings: po
Outline: (§1)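 Mice infected with P. berghei NK 65 strain, in groups of five, were dosed once daily on days 0–3 with a range of concentrations in olive oil. Dosing was intraperitoneal or oral.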

[2] = test system: Mus musculus; assay: Compound was tested in vitro Antimalarial activity against Plasmodium berghei in infected mice (Mus musculus) administered intraperitoneally; type: functional; settings: ip; outline: as §1
[3] = (§2) Selectivity index was determined; type: functional
Outline: (§3)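 Selectivity was calculated as the mean EC50 for FM3A cells divided by the mean EC50 for P. falciparum FCR-3.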

[4] = test system: FM3A; assay: Compound was tested in vitro cytotoxicity against FM3A cell; type: functional, cell-based; settings: Mus musculus
Outline: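 Cytotoxicity control used mouse mammary tumor FM3A cells in culture. The 50% inhibitory concentration (EC50) was determined by a previously reported protocol.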

[5] = test system: Plasmodium falciparum; assay: In vitro antimalarial activity against Plasmodium falciparum; type: functional, organism-based
Outline: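 Tested against chloroquine-sensitive P. falciparum FCR-3 strain in culture. EC50 was determined by a previously reported protocol.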

[6] = as §2; type: functional; outline: as §3; remark: listed apart in the source
[7] = test system: Plasmodium falciparum; assay: In vitro antimalarial activity against […]; type: functional, organism-based

| Structure (SMILES) | ED50 [1] | ED50 [2] | ED90 [2] | EC50 [3] | EC50 [4] | EC50 [5] | Selectivity [6] | ED90 [1] | EC50 [7] |
| --- | --- | --- | --- | --- | --- | --- | --- | --- | --- |
| c1ccc(C23OOCCCOOC2C2CCC3C2)cc1 (stereo unspecified) | > 100 mg/kg | 13 mg/kg | 50 mg/kg | 237 µM | 45 µM | 0.19 µM | – | – | – |
| c1ccc(C23OOC4(CCCCC4)OOC2C2CCC3C2)cc1 (stereo unspecified) [TETRACYCLOALKANES] | – | – | – | – | 11 µM | 0.45 µM | 24 | – | – |
| C[C@@H]1CC[C@H]2[C@@H](C)C(=O)O[C@@H]3O[C@@]4(C)CC[C@@H]1[C@]32OO4 [ARTEMISININ] | 32 mg/kg | 5.4 mg/kg | 13 mg/kg | – | – | – | 1000 | 89 mg/kg | – |
| c1ccc(C23OOC(C4CCCCC4)OOC2C2CCC3C2)cc1 (stereo unspecified) | – | 70 mg/kg | > 100 mg/kg | – | – | – | 52 | – | 0.21 µM |
| CC1(C2OOC3C4CCC(C4)C3(c3ccccc3)OO2)CCCC1 (stereo unspecified) | – | – | – | – | 5.9 µM | 0.13 µM | 45 | – | – |
| CC1(CI)CCOOC2(c3ccccc3)C3CCC(C3)C2OO1 (stereo unspecified) | – | – | – | – | 11 µM | 0.15 µM | 73 | – | – |
| CC1(CI)COC2(c3ccccc3)C3CCC(C3)C2OO1 (stereo unspecified) | – | – | – | – | 11 µM | 1 µM | 11 | – | – |
| Fc1ccc(C2OOC3C4CCC(C4)C3(c3ccccc3)OO2)cc1 (stereo unspecified) | – | – | – | – | 11 µM | 1 µM | 11 | – | – |
| c1ccc(C2OOC3C4CCC(C4)C3(c3ccccc3)OO2)cc1 (stereo unspecified) | – | – | – | – | 13 µM | 1.5 µM | 9 | – | – |
| CC1(CI)CCOC2(c3ccccc3)C3CCC(C3)C2OO1 (stereo unspecified) | – | – | – | – | 15 µM | 0.005 µM | 3000 | – | – |
